Measured values published in ChEMBL document CHEMBL2046298, “Lead optimization of purine based orally bioavailable Mps1 (TTK) inhibitors” (Bioorg Med Chem Lett, 2012).

Tests used:
[1] = Oral bioavailability in CD-1 mouse at 10 mg/kg; assay type: ADME, organism-based; settings: in vivo
Summary of the method: (§1)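 CD-1 mice given 10 mg/kg orally in a DMA/PEG 400 solution formulation; matched IV arm at 2.5 mg/kg in DMA/PEG 400 for %F.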

[2] = AUC in CD-1 mouse at 10 mg/kg, po; assay type: ADME, organism-based; set-up: dose 10 mg/kg, route oral; settings: plasma; summary of the method: as §1
[3] = Cmax in CD-1 mouse at 10 mg/kg, po; assay type: ADME, organism-based; set-up: dose 10 mg/kg, route oral; settings: in vivo; summary of the method: as §1
[4] = Plasma concentration in CD-1 mouse at 10 mg/kg, po measured at 4 hrs; assay type: ADME, organism-based; set-up: dose 10 mg/kg, route oral
Summary of the method: (§2)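 Abbreviated PK screen: CD-1 mice dosed orally at 10 mg/kg in DMA/PEG 400 solution; plasma levels determined at 4 and 8 h post-dose.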

[5] = Plasma concentration in CD-1 mouse at 10 mg/kg, po measured at 8 hrs; assay type: ADME, organism-based; set-up: dose 10 mg/kg, route oral; summary of the method: as §2
[6] = Apparent permeability of the compound by PAMPA; assay type: ADME

Compound | bioavailability [1] | AUC [2] | Cmax [3] | concentration at 4 h [4] | concentration at 8 h [5] | Papp [6]
Cc1cc(N2CCOCC2)ccc1Nc1nc(NC2CCCCC2)c2nc[nH]c2n1 | 20% | – | – | – | – | –
COc1cc(N2CCN(S(=O)(=O)CCCN3CCOCC3)CC2)ccc1Nc1nc(NC2CCCCC2)c2nc[nH]c2n1 | 17.9% | 1730 ng·h/mL | 1000 nM | 156 ng/mL | 17.5 ng/mL | –
COc1cc(N2CCN(C(=O)N3CCN(C)CC3)CC2)ccc1Nc1nc(NC2CCCCC2)c2[nH]cnc2n1 | – | – | – | – | – | impermeable
COc1cc(N2CCN(Cc3ccccn3)CC2)ccc1Nc1nc(NC2CCCCC2)c2nc[nH]c2n1 | – | – | – | 66.3 ng/mL | 2.9 ng/mL | –
COc1cc(N2CCN(C(=O)N3CCC(O)C3)CC2)ccc1Nc1nc(NC2CCCCC2)c2nc[nH]c2n1 (stereo not drawn) | – | – | – | – | – | impermeable
COc1cc(N2CCC(CC(=O)N3CCN(C)CC3)CC2)ccc1Nc1nc(NC2CCCCC2)c2[nH]cnc2n1 | 6.9% | 547 ng·h/mL | 300 nM | 180 ng/mL | 39.9 ng/mL | –
COc1cc(N2CCC(CC(=O)N3CCC(N(C)C)C3)CC2)ccc1Nc1nc(NC2CCCCC2)c2nc[nH]c2n1 (stereo not drawn) | – | – | – | – | – | impermeable

The next lines start with the values.

bioavailability [1] | AUC [2] | Cmax [3] | concentration at 4 h [4] | concentration at 8 h [5] | Papp [6] | Compound
31% | 1710 ng·h/mL | 2600 nM | 105 ng/mL | 44.2 ng/mL | – | COc1cc(N2CCC(N3CCOCC3)CC2)ccc1Nc1nc(NC2CCCCC2)c2nc[nH]c2n1
– | – | – | 16.7 ng/mL | 1.68 ng/mL | – | COc1cc(N2CCC(C(=O)N3CCOCC3)CC2)ccc1Nc1nc(NC2CCCCC2)c2nc[nH]c2n1
> 83% | 10700 ng·h/mL | 2600 nM | 435 ng/mL | 187 ng/mL | – | COc1cc(N2CCC(CN3CCOCC3)CC2)ccc1Nc1nc(NC2CCCCC2)c2nc[nH]c2n1
23.1% | 1650 ng·h/mL | 1400 nM | 97 ng/mL | 20.9 ng/mL | – | COc1cc(N2CCC(CC(=O)N3CCOCC3)CC2)ccc1Nc1nc(NC2CCCCC2)c2nc[nH]c2n1
36% | 1770 ng·h/mL | 1800 nM | 138 ng/mL | 69.2 ng/mL | – | COc1cc(N2CCC(CC(=O)N3CCCC3)CC2)ccc1Nc1nc(NC2CCCCC2)c2nc[nH]c2n1
